Measurements taken from PMC4196715 (American journal of transplantation : official journal of …, 2014).
Where two headings read alike, the source gives them in different places.

Tests used:
[1] = system: BALB/c to B6 cardiac allograft model; format: in vivo, mouse; settings: for graft histology on days 10–11: H&E, no-IS grafts showed severe cellular rejection; for Foxp3 mRNA expression in allografts: PCR, RAPA being superior to AZD8055; for enhancement of graft-infiltrating Foxp3+ Treg: immunoperoxidase staining of allograft, vs no IS
[2] = ref Dr. A.D. McCormick, Astrazeneca, UK, personal communication; cited from earlier work
[3] = mice, oral administration; cited from earlier work
[4] = oral dosing, Phase I; cited from earlier work
Renal function = format: in vivo, mouse; settings: after 10 days of treatment
How it was run: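 B6 recipients of BALB/c heterotopic heart grafts were given test compound at 10 mg/kg twice daily i.p. (days 2–11) in PBS with 0.02% Tween 80 and 0.26% polyethylene glycol. Serum creatinine was measured after 10 days of treatment, n=4.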

[5] = Pharmacokinetics after i.p. administration; format: in vivo, mice; settings: for AUC 0-infinity / Apparent volume of distribution / Disposition rate constant: i.p., AZD8055 10 mg/kg plasma, RAPA 1 mg/kg whole blood; for concentration at 8 h: 10 mg/kg; for half-life: plasma (AZD8055), whole blood (RAPA), ip
[6] = system: splenic CD4+ and CD8+ T cells of heart graft recipients; format: in vivo, mouse; settings: for CD4+ T cell IFNγ production enhanced by transplantation / CD8+ T cell IFNγ production enhanced by transplantation: splenocytes, day 10–11 post-transplant
[7] = system: B6 CD3+ T cells (CD4+ and CD8+ T cell proliferation); assay: T cell proliferation by CFSE dilution after anti-CD3/CD28 bead stimulation; format: cell-based, mouse
How it was run: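 B6 CD3+ T cells were isolated by negative selection and CFSE-labelled. 1×10^5 cells were stimulated with 2.5×10^4 CD3/CD28 Dynabeads for 5 days. Test compound (10 mM DMSO stock) was added at the start of culture, from 1.95 to 1000 nM. CFSE dilution was gated on CD4+ or CD8+ cells and expressed as percent suppression versus stimulated cells without inhibitor. n=3–4 experiments; means ± SD; t tests.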

[8] = i.v. administration, B6 mice; cited from earlier work

SMILES | graft histology on days 10–11 [1] | Foxp3 mRNA expression in allografts [1] | enhancement of graft-infiltrating Foxp3+ Treg [1] | AUC 0-infinity [5] [µg/mL/h] | Apparent volume of distribution [5] [mL] | Disposition rate constant [5] [h⁻¹] | half-life ([5]; mouse) [h] | CD4+ T cell IFNγ production enhanced by transplantation [6] | CD8+ T cell IFNγ production enhanced by transplantation [6] | further results
COc1ccc(-c2ccc3c(N4CCOC[C@@H]4C)nc(N4CCOC[C@@H]4C)nc3n2)cc1CO [AZD8055, (5-{2,4-Bis[(3S)-3-methylmorpholin-4-yl]pyrido[2,3-d]pyrimidin-7-yl}-2-methoxyphenyl) methanol] | comparatively mild mononuclear cell infiltrate | increased | 7–10 fold | 26.2 | 37 | 0.205 | 3.4 | reaching the same levels as in naïve mice | inhibited completely | fraction in plasma bound to plasma protein [2]: approximately 95%; half-life [3]: approximately 2 h; half-life in humans [4]: approximately 2 h; adverse effects on renal function (Renal function): No adverse effects; serum creatinine levels (Renal function; n=4): 0.2 mg/dL; concentration at 8 h ([5]; mouse, in vivo): 200 nM; concentration at 8 h ([5]; mouse, plasma, intraperitoneal): ≥ 200 nM; percentage of IFN-producing CD4+ and CD8+ T cells compared with animals given RAPA ([6]; day 20 post-transplant, not sustained at day 80): higher; concentrations at which AZD8055 surpassed the ability of RAPA to inhibit T cell proliferation ([7]; CD4+ and CD8+ T cells, CD3/CD28 beads, 5 days): ≥ 200 nM; concentration dependence of inhibition of T cell proliferation ([7]; concentrations tested between 1.95 nM and 1000 nM): dose-related inhibitory effect
CO[C@H]1C[C@@H]2CC[C@@H](C)[C@@](O)(O2)C(=O)C(=O)N2CCCC[C@H]2C(=O)O[C@H]([C@H](C)C[C@@H]2CC[C@@H](O)[C@H](OC)C2)CC(=O)[C@H](C)/C=C(\C)[C@@H](O)[C@@H](OC)C(=O)[C@H](C)C[C@H](C)/C=C/C=C/C=C/1C [RAPA, rapamycin] | comparatively mild mononuclear cell infiltrate | increased | 7–10 fold | 1.93 | 74 | 0.141 | 4.9 | more effective inhibition | inhibited completely | half-life [8]: 6.4 h; recipients with long-term graft survival (>80 days) ([1]; 10-day course, AZD8055 10 mg/kg twice daily i.p., RAPA 1 mg/kg/day i.p.): fifty; concentration at 24 h ([5]; mouse, whole blood, intraperitoneal, 1 mg/kg): > 10 nM
